Screens: PubChem BioAssay, The Scripps Research Institute Molecular Screening Center
The list is not random: actives were taken first. Their share in the collection is about 4.5%.
CHO parental Ca = counter-screen for OX1R antagonists: effect in parental CHO cells; parental CHO-K1, ATP-induced calcium, Fluo-8 fluorescence; inhibition, % at 5.6 µM; 330,000 compounds, 0.63% hits;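 active = inhibition above that plate's mean sample inhibition plus 3 SD, cut at about 26% in these data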;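 also: 0% = ATP-challenged DMSO wells and 100% = DMSO wells without ATP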
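Test system: untransfected parental CHO cell line. Compound: one dose, 5.6 µM nominal. Detection: intracellular calcium via Fluo-8 no-wash fluorescent dye. Measure: % inhibition. Benchmarks: ATP-challenged DMSO wells low, unchallenged DMSO wells high.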
OX1R antag-1 = antagonists of human orexin 1 receptor (OX1R) | O43613 | OX1R-expressing cells, FRET antagonist read-out | inhibition, % at 6.6 µM | 330,000 compounds, 1.8% hits; in the data active = inhibition mostly above about 38%, no sharp cut-off; inactive = mostly below about 40%;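 also: 0% = agonist challenge alone and 100% = reference antagonist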
GPR7 antagonist = human neuropeptides B/W receptor 1 antagonism; GPR7-expressing cells, fluorescence antagonist assay; inhibition, % at 4.4 µM; 290,000 compounds, 1.1% hits; AID 1861; in the data active = inhibition above about 16%, passing the limit was not always enough;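 also: cells stimulated with the agonist NPW; 0% = agonist with vehicle and 100% = vehicle without agonist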
Target sequence (P48145 whole entry, looked up): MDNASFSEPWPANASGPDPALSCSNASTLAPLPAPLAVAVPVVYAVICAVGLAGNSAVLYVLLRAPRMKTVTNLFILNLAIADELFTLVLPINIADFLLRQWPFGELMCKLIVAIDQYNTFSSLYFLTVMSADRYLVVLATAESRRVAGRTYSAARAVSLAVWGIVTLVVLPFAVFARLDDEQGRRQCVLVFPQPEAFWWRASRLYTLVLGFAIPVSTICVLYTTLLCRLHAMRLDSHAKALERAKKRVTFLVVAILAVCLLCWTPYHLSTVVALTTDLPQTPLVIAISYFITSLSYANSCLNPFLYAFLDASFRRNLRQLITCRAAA
OX1R antag-2 = blocks the human orexin 1 receptor; CHO/OX1R cells, Fluo-8 calcium fluorescence, orexin A; inhibition, % at 5 µM; 330,000 compounds, 0.43% hits; O43613;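 active = inhibition above its plate's threshold, mean inhibition of all tested compounds on the plate plus 3 SD, cut at about 37% in these data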;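 also: 0% = orexin A challenge wells and 100% = SB-334867-A antagonist wells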
TAAR1 ag = agonists of human TAAR1; CHO RD-HGA16 TAAR1, Fluo-8 calcium fluorescence; vehicle wells 0%, saturating PEA agonist 100%; activation, % at 3 µM; 360,000 compounds, 0.99% hits;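 active = activation above the mean activation of all test compounds in the run plus 3 SD, cut at about 38% in these data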
Target sequence (Q96RJ0 whole entry, looked up): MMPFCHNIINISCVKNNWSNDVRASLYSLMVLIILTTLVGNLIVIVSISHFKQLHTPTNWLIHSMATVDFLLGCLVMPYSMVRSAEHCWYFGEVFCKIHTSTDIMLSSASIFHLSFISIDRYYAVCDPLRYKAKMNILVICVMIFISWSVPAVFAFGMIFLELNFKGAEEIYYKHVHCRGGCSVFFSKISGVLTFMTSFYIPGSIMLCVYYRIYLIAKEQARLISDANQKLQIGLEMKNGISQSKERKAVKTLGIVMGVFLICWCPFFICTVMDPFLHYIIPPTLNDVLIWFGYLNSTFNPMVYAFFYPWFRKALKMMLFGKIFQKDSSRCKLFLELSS
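System: CHO-derived RD-HGA16 cells with stable Gα16 and human TAAR1. Times: 17-24 h plating, Fluo-8 75 min 37 °C, 30 min RT. Measured by: calcium-sensitive Fluo-8 signal, excitation 470-495, emission 515-575 nm. Read-out basis: % activation relative to PEA EC100 response. Control set: DMSO and PEA EC100. Repeats: no replicates (n 1).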
TAAR1 antag = antagonists of human TAAR1; Q96RJ0; CHO RD-HGA16 TAAR1, Fluo-8 calcium fluorescence, antagonist; inhibition, % at 3 µM; 360,000 compounds, 1.5% hits;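 active = inhibition above a per-plate cutoff, the mean inhibition of test compounds on that plate plus 3 SD, cut at about 49% in these data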;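 also: 0% = DMSO plus EC80 beta-PEA response and 100% = DMSO alone without agonist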
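Test system: hTAAR1-expressing CHO RD-HGA16 cells, Gα16-coupled; Probe or stimulus: EC80 β-phenethylamine stimulus; Compound dosing: single nominal final test compound concentration of 3 µM; Timing: 140 s kinetic read after compound, 140 s after agonist; Signal: Fluo-8 calcium-sensitive fluorescence; Measure: % inhibition of agonist calcium response; Controls: DMSO and EC80 PEA controls.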
OX1R HTRF confirm = confirmation of human orexin 1 receptor antagonists, HTRF format; shares compounds with OX1R antag-1; AID 492964; 1,800 compounds, 49% hits; OX1R-expressing cells, HTRF antagonist assay; inhibition, % at 6.6 µM; in the data active = inhibition above about 55%;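 also: CHO cells expressing OX1R stimulated with orexin A at about EC80; 0% = agonist challenge alone and 100% = reference antagonist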
CHO-K1 HTRF cnt = counter-screen: parental CHO-K1 HTRF response; 1,800 compounds, 48% hits; inhibition, % at 6.6 µM; shares compounds with OX1R antag-1; parental CHO-K1 cells, HTRF counterscreen; in the data active = inhibition above about 17%;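 also: 0% = agonist challenge with vehicle and 100% = vehicle alone without agonist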
Starred values were filed as active, the others as inactive.

For O=Nc1c2nc3ccccc3n(O)c-2c2ccccc12 the results were CHO parental Ca -14, OX1R antag-1 91*, GPR7 antagonist -12, OX1R antag-2 -32, TAAR1 ag 9, TAAR1 antag 4, OX1R HTRF confirm 38 and CHO-K1 HTRF cnt 49*.
CCNc1c(C(=O)O)ccc2c1C(=O)c1ccccc1C2=O was read as CHO parental Ca -9, OX1R antag-1 97*, GPR7 antagonist -2, OX1R antag-2 -4, TAAR1 ag 3, TAAR1 antag -18, OX1R HTRF confirm 36 and CHO-K1 HTRF cnt 18*.
For CCN(CC)c1ccc(N=Nc2ncn[nH]2)cc1 the results were CHO parental Ca -1, OX1R antag-1 139*, GPR7 antagonist -10, OX1R antag-2 -20, TAAR1 ag -1, TAAR1 antag 15, OX1R HTRF confirm 35 and CHO-K1 HTRF cnt 56*.
`COc1ccc(CCn2c(=N)c(C(=O)NCCN3CCOCC3)cc3c(=O)n4cccc(C)c4nc32)cc1OC` gave CHO parental Ca 7, OX1R antag-1 42, GPR7 antagonist -16, OX1R antag-2 -4, TAAR1 ag 2 and TAAR1 antag -7.
For CSc1nncn1/N=C/c1ccc([N+](=O)[O-])cc1 the results were CHO parental Ca -5, OX1R antag-1 90*, GPR7 antagonist -14, OX1R antag-2 -1, TAAR1 ag 15, TAAR1 antag -10, OX1R HTRF confirm 46 and CHO-K1 HTRF cnt 46*.
For CCOc1ccccc1-c1cc(C(=O)Nc2ccc(C(=O)O)cc2)c2ccccc2n1 the results were CHO parental Ca -10, OX1R antag-1 7, GPR7 antagonist -8, OX1R antag-2 -23, TAAR1 ag 2 and TAAR1 antag 8.
Cc1cc(C(=O)Nc2ccc(F)c(Cl)c2)on1 was read as CHO parental Ca 3, OX1R antag-1 4, GPR7 antagonist -3, OX1R antag-2 6, TAAR1 ag 4 and TAAR1 antag 5.
Screening CC(C)(C)C(=O)N1CCN(c2ccc(NC(=O)c3ccc([N+](=O)[O-])o3)cc2)CC1 returned CHO parental Ca -1, OX1R antag-1 78*, GPR7 antagonist 5, OX1R antag-2 -12, TAAR1 ag 10, TAAR1 antag 8, OX1R HTRF confirm 30 and CHO-K1 HTRF cnt -12.
For Cc1ccccc1C(=O)Nc1ccnn1C1CCN(C(=O)c2cnsn2)CC1 the results were CHO parental Ca -19, OX1R antag-1 -3, GPR7 antagonist -7, OX1R antag-2 -29, TAAR1 ag 1 and TAAR1 antag 0.
CCC(=O)Nc1ccc(S(=O)(=O)NCc2ccco2)cc1 was read as CHO parental Ca -5, OX1R antag-1 3, GPR7 antagonist -2, OX1R antag-2 0, TAAR1 ag 2 and TAAR1 antag -6.
O=C(NCC(c1ccco1)N1CCc2ccccc2C1)c1ccc(Cl)c([N+](=O)[O-])c1 (stereo not drawn) was read as CHO parental Ca -15, OX1R antag-1 36, OX1R antag-2 -17, TAAR1 ag 4 and TAAR1 antag 3.
`COc1ccc(NC(=O)/C=C/c2c(Cl)nc3ccccn23)cc1` gave CHO parental Ca -28, OX1R antag-1 111*, GPR7 antagonist -12, OX1R antag-2 18, TAAR1 ag 2, TAAR1 antag 15, OX1R HTRF confirm 96* and CHO-K1 HTRF cnt 17*.
Screening CCOC1CCCc2oc(-c3ccc(OC)cc3)c(C(=O)NCCCCO)c21 (stereo not drawn) returned TAAR1 ag 8 and TAAR1 antag -22.
`COc1ccc2c(=O)c(-c3cnn(-c4ccccc4)c3)c(C)oc2c1` gave CHO parental Ca -9, OX1R antag-1 38, GPR7 antagonist -6, OX1R antag-2 -29, TAAR1 ag 1 and TAAR1 antag 11.
Screening CCOC(=O)c1c(=O)n(O)c2ccc(OC)cc2[n+]1[O-] returned CHO parental Ca 4, OX1R antag-1 118*, GPR7 antagonist -6, OX1R antag-2 14, TAAR1 ag 12, TAAR1 antag 3, OX1R HTRF confirm 30 and CHO-K1 HTRF cnt 62*.
COc1ccc(CCNC(=O)C(=O)NCC2OCCN2S(=O)(=O)c2ccc(OC)cc2)cc1 (stereo not drawn) was read as CHO parental Ca -9, OX1R antag-1 24, GPR7 antagonist 4, OX1R antag-2 -29, TAAR1 ag 6 and TAAR1 antag -1.
O=[N+]([O-])c1ccc(C2=Nn3cnnc3SC2)cc1 was read as CHO parental Ca -8, OX1R antag-1 88*, GPR7 antagonist 3, OX1R antag-2 -30, TAAR1 ag 0, TAAR1 antag -27, OX1R HTRF confirm 58* and CHO-K1 HTRF cnt 93*.
`COc1cc(N=c2oc3c(C)ncc(CO)c3cc2C(N)=O)cc(OC)c1OC` gave CHO parental Ca -3, OX1R antag-1 121*, GPR7 antagonist -9, OX1R antag-2 -13, TAAR1 ag 1, TAAR1 antag -10, OX1R HTRF confirm 55* and CHO-K1 HTRF cnt 58*.
C/C(=N\NC(=O)c1c(Cl)c(C)nn1C)c1ccc(NC(=O)c2ccncc2)cc1 was read as CHO parental Ca -8, OX1R antag-1 14, GPR7 antagonist -3, OX1R antag-2 -13, TAAR1 ag 5 and TAAR1 antag -5.
For CCCN(CCC)CCCNC(=O)c1cc2cc3ccc(OC)cc3nc2o1 the results were CHO parental Ca -7, OX1R antag-1 123*, GPR7 antagonist -14, OX1R antag-2 -14, TAAR1 ag 8, TAAR1 antag -13, OX1R HTRF confirm 36 and CHO-K1 HTRF cnt 58*.
Cc1cccc(NC(=O)Cc2ccc(F)cc2)c1 was read as CHO parental Ca -9, OX1R antag-1 7, GPR7 antagonist 11, OX1R antag-2 -3, TAAR1 ag 10 and TAAR1 antag -1.
`O=C(NNC(=O)c1cccc(C(F)(F)F)c1)c1ccc(-n2cnnn2)cc1` gave CHO parental Ca -2, OX1R antag-1 5, OX1R antag-2 3, TAAR1 ag 1 and TAAR1 antag -9.
`CCC(C)Sc1ccc(-c2nc3ccc(Cl)cn3c2NCc2ccccc2)cc1` (stereo not drawn) gave CHO parental Ca -21, OX1R antag-1 17, OX1R antag-2 1, TAAR1 ag 3 and TAAR1 antag 22.
For O=C(CSc1ccc(-c2ccccc2)nn1)c1ccccc1 the results were CHO parental Ca -21, OX1R antag-1 82*, GPR7 antagonist -11, OX1R antag-2 -5, TAAR1 ag 2, TAAR1 antag 7, OX1R HTRF confirm 41 and CHO-K1 HTRF cnt 10.
